Test results as given in ChEMBL document CHEMBL1240522, “Effect of goniothalamin on the development of Ehrlich solid tumor in mice” (Bioorg Med Chem, 2010).
The source made the active and inactive calls. The rule behind the calls is not given here.

Tests used:
U-251 = assay: Cytotoxicity against human U251 cells after 48 hrs by sulforhodamine B assay; format: functional; details: U-251, 48 h
Procedure, shortened: (§1)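 Cells grown in RPMI 1640 with 5% FBS at 37 °C, 5% CO2, with penicillin/streptomycin. Treated for 48 h with compound in DMSO/RPMI at […]. Fixed with 50% trichloroacetic acid, protein stained with sulforhodamine B and read at 540 nm. TGI (total growth inhibition) obtained by non-linear regression of the concentration–response curves.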

786-0 = assay: Cytotoxicity against human 786-0 cells after 48 hrs by sulforhodamine B assay; format: functional; details: 786-0, 48 h; procedure, shortened: as §1
[1] = Antitumor activity against mouse EAC cells xenografted in BALB/C mouse assessed as inhibition of increase in tumor volume at 50 mg/kg, ip administered every 3 days measured on day 10 relative to control; format: functional; details: Ehrlich, route intraperitoneal
Procedure, shortened: (§2)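 Ehrlich cells kept as ascites by weekly ip passage of 5 × 10^5 cells in mice. Balb/C mice (n = 8/group) inoculated with 2.5 × 10^6 cells into the right hind footpad. Dosed ip every third day from day 3, vehicle 0.9% saline. Tumour volume taken as plethysmometer paw volume minus basal, every third day to day 15. Reported as % inhibition vs vehicle ± SD; ANOVA.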

Mus musculus [2] = assay: Acute toxicity in BALB/C mouse assessed as reduction of body weight at up to 50 mg/kg, ip after 15 days; format: organism-based; set-up: dose 50 mg/kg, route intraperitoneal; details: in vivo, 360 h
Procedure, shortened: (§3)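 Balb/C mice (20–35 g) dosed intraperitoneally at 50, 100 and 300 mg/kg. Observed for 4 h, then daily for 14 days, for body weight loss, locomotion, behaviour (agitation, lethargy), respiration, salivation, tearing eyes, cyanosis and mortality.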

[3] = Cytotoxicity against human PCO3 cells after 48 hrs by sulforhodamine B assay; format: functional; details: PCO3, 48 h; procedure, shortened: as §1
Mus musculus [4] = assay: Acute toxicity in BALB/C mouse assessed as mortality at up to 300 mg/kg, ip after 4 hrs; format: organism-based; set-up: dose 300 mg/kg, route intraperitoneal; details: in vivo; procedure, shortened: as §3
OVCAR-3 = assay: Cytotoxicity against human OVCAR-3 cells after 48 hrs by sulforhodamine B assay; format: functional; details: OVCAR-3, 48 h; procedure, shortened: as §1
UACC-62 = assay: Cytotoxicity against human UACC62 cells after 48 hrs by sulforhodamine B assay; format: functional; details: UACC-62, 48 h; procedure, shortened: as §1
NCI-H460 = assay: Cytotoxicity against human NCI-H460 cells after 48 hrs by sulforhodamine B assay; format: functional; details: NCI-H460, 48 h; procedure, shortened: as §1
Mus musculus [5] = assay: Acute toxicity in BALB/C mouse assessed as mortality at up to 300 mg/kg, ip after 15 days; format: organism-based; set-up: dose 300 mg/kg, route intraperitoneal; details: in vivo, 360 h; procedure, shortened: as §3
[6] = Cytotoxicity against human NCI-ADR-RES cells after 48 hrs by sulforhodamine B assay; format: functional; procedure, shortened: as §1
[7] = Antitumor activity against mouse EAC cells xenografted in BALB/C mouse assessed as inhibition of increase in tumor volume at 50 mg/kg, ip administered every 3 days measured on day 15 relative to control; format: functional; details: Ehrlich, route intraperitoneal; procedure, shortened: as §2
MCF7 = assay: Cytotoxicity against human MCF7 cells after 48 hrs by sulforhodamine B assay; format: functional; details: MCF7, 48 h; procedure, shortened: as §1
[8] = Antitumor activity against mouse EAC cells xenografted in BALB/C mouse assessed as reduction of tumor weight at 50 mg/kg, ip administered every 3 days measured on day 15 relative to control; format: functional; details: Ehrlich, route intraperitoneal
Procedure, shortened: (§4)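 Ehrlich footpad tumour model in Balb/C mice (n = 8/group, 2.5 × 10^6 cells) with ip dosing every third day from day 3 in 0.9% saline. Mice sacrificed on day 15 and both hind paws weighed. Relative tumour weight = (tumour paw − healthy paw weight)/body weight. Reported as % inhibition vs vehicle ± SD; ANOVA.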

HT-29 = assay: Cytotoxicity against human HT-29 cells after 48 hrs by sulforhodamine B assay; format: functional; details: HT-29, 48 h; procedure, shortened: as §1
Mus musculus [9] = assay: Antiinflammatory activity in BALB/C mouse assessed as inhibition of carrageenan-induced paw edema at 20 mg/kg, ip administered 30 mins before carrageenan challenge measured before 48 hrs by plethysmometer; format: functional, organism-based; set-up: dose 20 mg/kg
Procedure, shortened: (§5)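 Balb/C mice, n = 8/group. Right hind paw basal volume measured by plethysmometer. Single ip dose in 0.9% saline vehicle, then carrageenan 2.5% injected intraplantar into the right hind footpad 30 min later. Edema taken as measured minus basal volume at 1.5, 3.0, 4.5, 6.0, 24, 48 and 72 h. Expressed as % inhibition vs vehicle ± standard deviation; ANOVA.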

[10] = Antitumor activity against mouse EAC cells xenografted in BALB/C mouse assessed as inhibition of tumor growth at 300 mg/kg, ip administered every 3 days measured on day 15 relative to control; format: functional; details: Ehrlich, route intraperitoneal; procedure, shortened: as §2
[11] = Antitumor activity against mouse EAC cells xenografted in BALB/C mouse assessed as reduction of tumor weight at 100 mg/kg, ip administered every 3 days measured on day 15 relative to control; format: functional; details: Ehrlich, route intraperitoneal; procedure, shortened: as §4
Mus musculus [12] = assay: Antiinflammatory activity in BALB/C mouse assessed as inhibition of carrageenan-induced paw edema at 300 mg/kg, ip administered 30 mins before carrageenan challenge measured after 48 to 72 hrs by plethysmometer; format: functional, organism-based; set-up: dose 300 mg/kg; procedure, shortened: as §5
Mus musculus [13] = assay: Antiinflammatory activity in BALB/C mouse assessed as inhibition of carrageenan-induced paw edema at 100 mg/kg, ip administered 30 mins before carrageenan challenge measured after 3 to 4.5 hrs by plethysmometer; format: functional, organism-based; set-up: dose 100 mg/kg; procedure, shortened: as §5
Mus musculus [14] = assay: Antiinflammatory activity in BALB/C mouse assessed as inhibition of carrageenan-induced paw edema at 30 mg/kg, ip administered 30 mins before carrageenan challenge measured before 6 hrs by plethysmometer; format: functional, organism-based; set-up: dose 30 mg/kg; procedure, shortened: as §5
[15] = Antitumor activity against mouse EAC cells xenografted in BALB/C mouse assessed as inhibition of tumor growth at 30 mg/kg, ip administered every 3 days measured on day 7 relative to control; format: functional; details: Ehrlich, route intraperitoneal; procedure, shortened: as §2
[16] = Antitumor activity against mouse EAC cells xenografted in BALB/C mouse assessed as inhibition of tumor growth at 30 mg/kg, ip administered every 3 days measured on day 15 relative to control; format: functional; details: Ehrlich, route intraperitoneal; procedure, shortened: as §2
Mus musculus [17] = assay: Antiinflammatory activity in BALB/C mouse assessed as inhibition of carrageenan-induced paw edema at 100 mg/kg, ip administered 30 mins before carrageenan challenge measured before 6 hrs by plethysmometer; format: functional, organism-based; set-up: dose 100 mg/kg; procedure, shortened: as §5
[18] = Antitumor activity against mouse EAC cells xenografted in BALB/C mouse assessed as inhibition of tumor growth at 100 mg/kg, ip administered every 3 days measured on day 7 relative to control; format: functional; details: Ehrlich, route intraperitoneal; procedure, shortened: as §2
Mus musculus [19] = assay: Antiinflammatory activity in BALB/C mouse assessed as inhibition of carrageenan-induced paw edema at 30 mg/kg, ip administered 30 mins before carrageenan challenge measured before 48 hrs by plethysmometer; format: functional, organism-based; set-up: dose 30 mg/kg; procedure, shortened: as §5
[20] = Antitumor activity against mouse EAC cells xenografted in BALB/C mouse assessed as reduction of tumor weight at 300 mg/kg, ip administered every 3 days measured on day 15 relative to control; format: functional; details: Ehrlich, route intraperitoneal; procedure, shortened: as §4
[21] = Antitumor activity against mouse EAC cells xenografted in BALB/C mouse assessed as inhibition of tumor growth at 300 mg/kg, ip administered every 3 days measured on day 7 relative to control; format: functional; details: Ehrlich, route intraperitoneal; procedure, shortened: as §2
Mus musculus [22] = assay: Acute toxicity in BALB/C mouse assessed as reduction of body weight at up to 300 mg/kg, ip after 15 days; format: organism-based; set-up: dose 300 mg/kg, route intraperitoneal; details: in vivo, 360 h; procedure, shortened: as §3
Mus musculus [23] = assay: Antiinflammatory activity in BALB/C mouse assessed as inhibition of carrageenan-induced paw edema at 100 mg/kg, ip administered 30 mins before carrageenan challenge measured before 24 hrs by plethysmometer; format: functional, organism-based; set-up: dose 100 mg/kg; procedure, shortened: as §5
[24] = Antitumor activity against mouse EAC cells xenografted in BALB/C mouse assessed as inhibition of tumor growth at 100 mg/kg, ip administered every 3 days measured on day 15 relative to control; format: functional; details: Ehrlich, route intraperitoneal; procedure, shortened: as §2
[25] = Antitumor activity against mouse EAC cells xenografted in BALB/C mouse assessed as reduction of tumor weight at 30 mg/kg, ip administered every 3 days measured on day 15 relative to control; format: functional; details: Ehrlich, route intraperitoneal; procedure, shortened: as §4
Mus musculus [26] = assay: Antiinflammatory activity in BALB/C mouse assessed as inhibition of carrageenan-induced paw edema at 100 mg/kg, ip administered 30 mins before carrageenan challenge measured before 72 hrs by plethysmometer; format: functional, organism-based; set-up: dose 100 mg/kg; procedure, shortened: as §5

| SMILES | TGI (U-251) | TGI (786-0) | TGI [3] | Activity (Mus musculus [4]) | TGI (OVCAR-3) | TGI (UACC-62) | TGI (NCI-H460) | Activity (Mus musculus [5]) | TGI [6] | TGI (MCF7) | TGI (HT-29) | inhibition (Mus musculus [9]) | also measured |
| --- | --- | --- | --- | --- | --- | --- | --- | --- | --- | --- | --- | --- | --- |
| O=C1C=CC[C@@H](/C=C/c2ccccc2)O1 | 24.1 µM | 28.7 µM | 24 µM | Non-toxic | > 100 µM | 76.4 µM | 44.1 µM | Non-toxic | 11.5 µM | 77 µM | 57.6 µM |  | inhibition in vivo at 50 mg/kg [1]: 53.7%; Activity (Mus musculus [2]): Non-toxic; inhibition in vivo at 50 mg/kg [7]: 48.7%; inhibition in vivo at 50 mg/kg [8]: 39.7% |
| CN1C(C(=O)Nc2ccccn2)=C(O)c2ccccc2S1(=O)=O |  |  |  |  |  |  |  |  |  |  |  | Active |  |
| O=C1C=CCC(/C=C/c2ccccc2)O1 (racemic) | 18.2 µM | 22.4 µM | 18.2 µM | Non-toxic | 18.8 µM | 23.2 µM | 36.4 µM | Non-toxic | 6.38 µM | 22.7 µM | 29.2 µM | Active | inhibition in vivo at 300 mg/kg [10]: 66.7%; inhibition in vivo at 100 mg/kg [11]: 31.6%; inhibition (Mus musculus [12]): Active; inhibition (Mus musculus [13]): Active; inhibition (Mus musculus [14]): inactive; inhibition in vivo at 30 mg/kg [15]: 50%; inhibition in vivo at 30 mg/kg [16]: 48.5%; inhibition (Mus musculus [17]): inactive; inhibition in vivo at 100 mg/kg [18]: 41.7%; inhibition (Mus musculus [19]): Active; inhibition in vivo at 300 mg/kg [20]: 41.8%; inhibition in vivo at 300 mg/kg [21]: 35.7%; Activity (Mus musculus [22]): Non-toxic; inhibition (Mus musculus [23]): Active; inhibition in vivo at 100 mg/kg [24]: 40.9%; inhibition in vivo at 30 mg/kg [25]: 36.7%; inhibition (Mus musculus [26]): Active |
